Here are results for 16 compounds from ChEMBL document CHEMBL3860085, “Synthesis and evaluation of dihydropyrimidinone-derived selenoesters as multi-targeted directed compounds against Alzheimer's disease” (Bioorg Med Chem, 2016).

Data set [1] is described as follows: Metal chelating activity assessed as compound-Fe2+ complex formation after 10 mins by UV-Vis spectrophotometer. The data set is classed as physicochemical. The procedure, abridged: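 Fe2+ chelation by modified Minotti–Aust method. Compounds 5–100 μM with Fe2+ 120 μM (final), 37°C 10 min, then 1,10-phenanthroline (0.25% w/v) added and A510 read. Methanol serves as control, BHT as reference chelator. % chelation = (A control − A sample)/A control × 100; EC50 derived. Mean ± SEM, n=3 in duplicate.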

Data set [2] is described as follows: Antioxidant activity assessed as inhibition of Fe2+-induced thiobarbituric acid reactive substance formation in phospholipids extracted from egg yolk by measuring malondialdehyde levels per mg of triglycerides at 100 uM after 1 hr by UV-Vis spectrophotometric method (reference value: 8.17 +/- 0.32 nmol). The data set is classed as functional. Put shortly:
(§1)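 Egg-yolk phospholipids (isopropanol/water extract, pellet resuspended; 1 mg/mL triglycerides) incubated with or without fresh FeSO4 100 μM plus compound in 0.05 M potassium phosphate pH 7.5, 37°C 1 h. Acetic acid (pH 3.4) and 0.6% TBA added, 97°C 1 h, n-butanol extraction, A532 against MDA standard. Reported as nmol MDA/mg triglycerides. Mean ± SEM, n=3 in duplicate.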

Data set [3] is described as follows: Antioxidant activity assessed as inhibition of Fe2+-induced thiobarbituric acid reactive substance formation in phospholipids extracted from egg yolk after 1 hr by UV-Vis spectrophotometric method. It is filed as functional. Put shortly: as §1
The target of the next data set is Acetylcholinesterase (Electrophorus electricus, UniProt O42275). The data set is described as follows: Inhibition of electric eel AChE using acetylthiocholine iodide as substrate preincubated for 15 mins followed by substrate addition measured every 15 secs for 5 to 10 mins by Ellman's method.
Acetylcholinesterase, sequence (O42275 whole entry): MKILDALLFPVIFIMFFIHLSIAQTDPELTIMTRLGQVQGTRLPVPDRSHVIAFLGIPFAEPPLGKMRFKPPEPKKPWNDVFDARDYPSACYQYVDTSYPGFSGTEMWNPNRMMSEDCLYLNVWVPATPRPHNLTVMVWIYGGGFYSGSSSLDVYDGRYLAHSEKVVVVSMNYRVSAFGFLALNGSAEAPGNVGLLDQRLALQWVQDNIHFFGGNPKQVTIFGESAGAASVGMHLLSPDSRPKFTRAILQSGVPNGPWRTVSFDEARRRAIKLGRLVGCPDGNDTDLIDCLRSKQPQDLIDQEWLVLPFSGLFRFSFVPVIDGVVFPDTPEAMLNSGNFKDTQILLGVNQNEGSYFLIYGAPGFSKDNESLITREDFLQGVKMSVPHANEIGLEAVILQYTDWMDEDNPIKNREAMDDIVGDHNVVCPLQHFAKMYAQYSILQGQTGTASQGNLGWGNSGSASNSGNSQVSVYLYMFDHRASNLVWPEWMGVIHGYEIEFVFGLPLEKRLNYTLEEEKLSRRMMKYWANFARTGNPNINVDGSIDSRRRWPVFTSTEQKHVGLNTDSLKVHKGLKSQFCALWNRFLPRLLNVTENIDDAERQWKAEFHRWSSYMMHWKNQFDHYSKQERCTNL

As to `CCOC(=O)C1=C(C[Se]C(=O)c2ccc(C)cc2)NC(=O)NC1c1ccc(C)cc1` (stereo not given), the EC50 in data set [1] amounted to 21.2 µM. In addition, the MDA level in data set [2] turned out to be 0.87 nmol. Moreover, in data set [3], the Activity result is “Dose-dependent effect”.
Regarding `O=c1c2ccccc2[se]n1-c1ccccc1`, in data set [2], the MDA level amounted to 3.22 nmol.
Consider `CCOC(=O)C1=C(C[Se]C(=O)c2ccc(C)cc2)NC(=O)NC1c1cccc([N+](=O)[O-])c1` (stereo not given), for which the EC50 in data set [1] stood at 24.5 µM. Further, in data set [2], the MDA level was 1.51 nmol.
For `CCOC(=O)C1=C(C[Se]C(=O)c2ccc(C)cc2)NC(=O)NC1c1ccccc1` (stereo not given), in data set [1], the EC50 worked out at 10.5 µM. On Acetylcholinesterase, the IC50 stood at 7.21 µM. Also, in data set [2], the MDA level came to 0.46 nmol. The Activity entry in data set [3] is “Dose-dependent effect”.
On to `CCOC(=O)C1=C(CSC(=O)c2ccc(C)cc2)NC(=O)NC1c1ccccc1` (stereo not given), for which the EC50 in data set [1] was determined as 20.2 µM. On Acetylcholinesterase, this compound showed an IC50 of 11.7 µM. Besides, the MDA level in data set [2] worked out at 3.14 nmol.
As to `CCOC(=O)C1=C(C[Se]C(=O)c2ccc(C)cc2)NC(=O)NC1c1ccc(OC)cc1` (stereo not given), in data set [1], the EC50 turned out to be 22.4 µM. Besides, the MDA level in data set [2] was 0.77 nmol. For the same compound, in data set [3], the Activity entry was “Dose-dependent effect”.
Consider `CCOC(=O)C1=C(C[Se]C(=O)c2ccc(C)cc2)NC(=O)NC1c1ccc(N(C)C)cc1` (stereo not given), for which the EC50 in data set [1] was 29.6 µM. Moreover, the MDA level in data set [2] is 3.96 nmol.
Regarding `CCOC(=O)C1=C(C)NC(=O)NC1c1ccccc1` (stereo not given), the EC50 in data set [1] is 15.8 µM. At Acetylcholinesterase, it took 9.23 µM to reach half-maximal inhibition (IC50). Besides, the MDA level in data set [2] amounted to 3.03 nmol.
In the case of `CCOC(=O)C1=C(C[Se]C(=O)c2ccc(C)cc2)NC(=O)NC1c1ccc(O)c(OC)c1` (stereo not given), in data set [1], the concentration giving a half-maximal response (EC50) is 8.1 µM. The compound also registered an IC50 at Acetylcholinesterase of 13.6 µM. For the same compound, the MDA level in data set [2] was found to be 0.68 nmol. For the same compound, the Activity entry in data set [3] is “Dose-dependent effect”.
Take `Cc1ccc(C(=O)[Se]Cc2ccccc2)cc1`: the EC50 in data set [1] was 22.4 µM. The IC50 on Acetylcholinesterase was 12.9 µM. Besides, the MDA level in data set [2] turned out to be 1.23 nmol.
Consider `c1ccc([Se][Se]c2ccccc2)cc1`, for which the MDA level in data set [2] turned out to be 2.41 nmol.
As to `CCOC(=O)C1=C(C[Se]C(C)=O)NC(=O)NC1c1ccccc1` (stereo not given), the EC50 in data set [1] came out at 41.2 µM. Further, the IC50 against Acetylcholinesterase stood at 14.2 µM. For the same compound, the MDA level in data set [2] turned out to be 5.1 nmol.
For the compound `CCOC(=O)C1=C(C[Se]C(=O)c2ccc(C)cc2)N(C)C(=O)NC1c1cccc([N+](=O)[O-])c1` (stereo not given), in data set [1], the EC50 was 32.8 µM. The MDA level in data set [2] stood at 2.29 nmol.
Turning to `CCOC(=O)C1=C(C[Se]C(=O)c2cccc(C(=O)[Se]CC3=C(C(=O)OCC)C(c4ccccc4)NC(=O)N3)c2)NC(=O)NC1c1ccccc1` (stereo not given), the EC50 in data set [1] was 29.9 µM. This compound registered an IC50 at Acetylcholinesterase of 10.6 µM. Also, the MDA level in data set [2] came out at 3.99 nmol.
As to `CCOC(=O)C1=C(C[Se]C(=O)c2ccc(C)cc2)NC(=O)NC1c1cccc2ccccc12` (stereo not given), the concentration for a half-maximal effect (EC50) in data set [1] stood at 35.5 µM. For the same compound, the MDA level in data set [2] turned out to be 1.96 nmol.
With `Cc1cc(C(C)(C)C)c(O)c(C(C)(C)C)c1` [BUTYLATED HYDROXYTOLUENE], the EC50 in data set [1] came out at 23.3 µM.
